≈ marks a conversion by molar mass, not a printed value.
Legend:
[1] = tested on: Candida albicans; test: Antifungal activity against Candida albicans NCIM 3471 after 48 to 72 hrs by SDA agar dilution method; format: functional
In short: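 CLSI agar method. Compounds dissolved in DMSO. C. albicans subcultured on Sabouraud dextrose agar at 25 °C for 72 h, suspended in sterile water at 10^5 cells/mL, and inoculated onto test, drug-free and DMSO control plates. Plates incubated at 25 °C. MIC taken as the lowest concentration that prevents macroscopically visible colonies, read at 48 h and 72 h.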

[2] = tested on: Bacillus subtilis; test: Antibacterial activity against Bacillus subtilis NCIM 2063 after 24 hrs by two-fold serial dilution method; format: functional; conditions: NCIM 2063, 24 h
In short: (§1)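 Bacterial inocula taken from 24 h nutrient agar cultures at 37±1 °C, brought to […] with sterile saline, grown in nutrient broth. Compounds tested as two-fold serial dilutions at 400, 200, 100, 50, 25, 12.5, 6.25 and 3.13 µg/mL, with ciprofloxacin as reference. Incubation at 37±1 °C; MIC read after 24 h.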

[3] = tested on: Escherichia coli; test: Antibacterial activity against Escherichia coli NCIM 2256 after 24 hrs by two-fold serial dilution method; format: functional; conditions: NCIM 2256, 24 h; in short: as §1
[4] = tested on: Candida albicans; test: Antibiofilm activity against Candida albicans NCIM 3471 after 24 hrs by MTT assay; format: functional, organism-based; conditions: NCIM 3471, 24 h
In short: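 Biofilms formed from C. albicans at 10^5 cells/well in RPMI, exposed to 0–100 µM compound (fluconazole reference) for 24 h at 30 °C. Wells washed with phosphate buffer, then MTT (1 µg/µL) added for 3 h in the dark. Formazan dissolved in DMSO, absorbance read at 575 nm. IC50 for 50% biofilm inhibition taken from the inhibition curve.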

[5] = tested on: Staphylococcus aureus; test: Antibacterial activity against Staphylococcus aureus NCIM 2901 after 24 hrs by two-fold serial dilution method; format: functional; conditions: NCIM 2901, 24 h; in short: as §1
[6] = tested on: Pseudomonas aeruginosa; test: Antibacterial activity against Pseudomonas aeruginosa NCIM 2036 after 24 hrs by two-fold serial dilution method; format: functional; conditions: NCIM 2036, 24 h; in short: as §1

Structure (SMILES) | MIC [1] | MIC [2] | MIC [3] | IC50 [4] | MIC [5] | MIC [6]
OC(Cn1cncn1)(Cn1cncn1)c1ccc(F)cc1F [FLUCONAZOLE] | 50 µg/mL (≈ 163 µM) | – | – | – | – | –
O=[N+]([O-])c1cccc(/N=C/c2cccc(/C=C/c3ccc4ccc(Cl)cc4n3)c2)c1 | 106 µg/mL (≈ 256 µM) | 17.4 µg/mL (≈ 42 µM) | 185 µg/mL (≈ 447 µM) | 83.6 µM | 104 µg/mL (≈ 252 µM) | 190 µg/mL (≈ 459 µM)
FC(F)(F)c1cccc(/N=C/c2cccc(/C=C/c3ccc4ccc(Cl)cc4n3)c2)c1 | 191 µg/mL (≈ 437 µM) | 33.4 µg/mL (≈ 76.5 µM) | 102 µg/mL (≈ 233 µM) | 87.2 µM | 71.3 µg/mL (≈ 163 µM) | 142 µg/mL (≈ 325 µM)
Clc1ccc(/N=C/c2cccc(/C=C/c3ccc4ccc(Cl)cc4n3)c2)cc1 | 94.2 µg/mL (≈ 234 µM) | 31.6 µg/mL (≈ 78.4 µM) | 45 µg/mL (≈ 112 µM) | 66.2 µM | 170 µg/mL (≈ 422 µM) | 228 µg/mL (≈ 567 µM)
Cc1ccc(/N=C/c2cccc(/C=C/c3ccc4ccc(Cl)cc4n3)c2)cc1 | 164 µg/mL (≈ 429 µM) | 17 µg/mL (≈ 44.3 µM) | 205 µg/mL (≈ 535 µM) | 96.2 µM | 98.5 µg/mL (≈ 257 µM) | 177 µg/mL (≈ 462 µM)
FC(F)(F)c1ccccc1/N=C/c1cccc(/C=C/c2ccc3ccc(Cl)cc3n2)c1 | 282 µg/mL (≈ 646 µM) | 36.2 µg/mL (≈ 82.9 µM) | 67.5 µg/mL (≈ 155 µM) | 94.3 µM | 55.3 µg/mL (≈ 127 µM) | 250 µg/mL (≈ 572 µM)
FC(F)(F)c1ccc(/N=C/c2cccc(/C=C/c3ccc4ccc(Cl)cc4n3)c2)cc1 | 174 µg/mL (≈ 399 µM) | 37.7 µg/mL (≈ 86.2 µM) | 84.5 µg/mL (≈ 193 µM) | 51.2 µM | 89.7 µg/mL (≈ 205 µM) | 91.5 µg/mL (≈ 209 µM)
O=C(O)c1cn(C2CC2)c2cc(N3CCNCC3)c(F)cc2c1=O [CIPROFLOXACIN] | – | – | – | – | – | 50 µg/mL (≈ 151 µM)
O=[N+]([O-])c1ccc(/N=C/c2cccc(/C=C/c3ccc4ccc(Cl)cc4n3)c2)cc1 | 121 µg/mL (≈ 293 µM) | 15.7 µg/mL (≈ 37.9 µM) | 150 µg/mL (≈ 362 µM) | 92.1 µM | 166 µg/mL (≈ 400 µM) | 200 µg/mL (≈ 484 µM)
Cc1ccccc1/N=C/c1cccc(/C=C/c2ccc3ccc(Cl)cc3n2)c1 | 104 µg/mL (≈ 273 µM) | 136 µg/mL (≈ 356 µM) | 68.5 µg/mL (≈ 179 µM) | 166 µM | 85.3 µg/mL (≈ 223 µM) | 185 µg/mL (≈ 483 µM)
COc1ccc(/N=C/c2cccc(/C=C/c3ccc4ccc(Cl)cc4n3)c2)cc1 | 105 µg/mL (≈ 263 µM) | 17.6 µg/mL (≈ 44.1 µM) | 120 µg/mL (≈ 301 µM) | 97.5 µM | 94.8 µg/mL (≈ 238 µM) | 167 µg/mL (≈ 419 µM)
Clc1ccc2ccc(/C=C/c3cccc(/C=N/c4ccccc4)c3)nc2c1 | 98.8 µg/mL (≈ 268 µM) | 32.4 µg/mL (≈ 87.7 µM) | 110 µg/mL (≈ 298 µM) | 199 µM | 91.6 µg/mL (≈ 248 µM) | 102 µg/mL (≈ 277 µM)

Reference: ChEMBL document CHEMBL4330104, “Synthesis, biological evaluations and computational studies of N-(3-(-2-(7-Chloroquinolin-2-yl)vinyl) benzylidene)anilines as fungal biofilm inhibitors” (Bioorg Med Chem Lett, 2019)
